Experimental data collected from several papers.
BCL2L1: Bcl-2-like protein 1 (BCL2L1, Homo sapiens, UniProt Q07817)
CNR1: Cannabinoid receptor 1 (CNR1, Homo sapiens, UniProt P21554)
PPO3: PPO3 (Agaricus bisporus, UniProt C7FF04)

| target | observed | action | method | notes | endpoint | value | Structure (SMILES) |
| --- | --- | --- | --- | --- | --- | --- | --- |
| BCL2L1 | ligand displacement | – | AlphaScreen | – | Ki | 9.02 nM | CC1(C)CCC(c2ccc(Cl)cc2)=C(CN2CCN(c3ccc(C(=O)NS(=O)(=O)c4ccc(N[C@H](CCN(CCOCCOCCOCCNc5cccc6c5C(=O)N(C5CCC(=O)NC5=O)C6=O)C5CCC5)CSc5ccccc5)c(S(=O)(=O)C(F)(F)F)c4)cc3)CC2)C1 (some centres unmarked) |
| Probable G-protein coupled receptor 139 (GPR139, Homo sapiens, UniProt Q6DWJ6) | ligand displacement | – | radioligand | cell membranes | Ki | 66 nM | C[C@H](NC(=O)CNC(=O)c1cccc(Cl)c1)c1ccccc1 |
| CNR1 | calcium signal | antagonist | fluorescence | – | IC50 | 1350 nM | O=c1c(NCCc2ccccc2C(F)(F)F)c(Nc2ccc(Cl)cc2)c1=O |
| BCL2L1 | ligand displacement | – | AlphaScreen | – | Ki | 0.15 nM | Cc1c(-c2ccc(N3CCc4cccc(C(=O)Nc5nc6ccccc6s5)c4C3)nc2C(=O)NCCOCCOCCOCCNc2cccc3c2C(=O)N(C2CCC(=O)NC2=O)C3=O)cnn1CC12CC3CC(CC(C3)C1)C2 (centres unmarked) |
| PPO3 | enzyme activity | inhibitor | – | – | IC50 | > 50000 nM | O=C(CSc1nc2ccccc2cc1C=Nn1c(S)nnc1-c1ccccc1)Nc1ccccc1 |
| BCL2L1 | ligand displacement | – | AlphaScreen | – | Ki | 6.1 nM | Cc1ncsc1-c1ccc([C@H](C)NC(=O)[C@@H]2C[C@@H](O)CN2C(=O)[C@@H](NC(=O)CCCCCCCS(=O)(=O)NC(=O)c2nc(N3CCc4cccc(C(=O)Nc5nc6ccccc6s5)c4C3)ccc2-c2cc(C#N)n(CC34CC5CC(CC(C5)C3)C4)c2C)C(C)(C)C)cc1 |
| PPO3 | enzyme activity | inhibitor | – | – | IC50 | > 50000 nM | Cc1ccccc1NC(=O)CSc1nc2ccccc2cc1C=Nn1c(S)nnc1-c1ccccc1 |
| UDP-glucuronosyltransferase 1A3 (UGT1A3, Homo sapiens, UniProt P35503) | enzyme activity | inhibitor | – | – | IC50 | > 20000 nM | O=c1[nH]c(=O)c(Cc2cccc(C(F)(F)F)c2)c([C@H]2CC[C@H](c3ccccc3)CC2)[nH]1 |
| BCL2L1 | ligand displacement | – | AlphaScreen | – | Ki | 1.49 nM | Cc1c(-c2ccc(N3CCc4cccc(C(=O)Nc5nc6ccccc6s5)c4C3)nc2C(=O)NCCCCNc2cccc3c2C(=O)N(C2CCC(=O)NC2=O)C3=O)cnn1CC12CC3CC(CC(C3)C1)C2 (centres unmarked) |
| Endothelin-1 receptor (EDNRA, Homo sapiens, UniProt P25101) | ligand displacement | – | radioligand | cell membranes | IC50 | 0.43 nM | CCCNS(=O)(=O)Nc1ncnc(OCCOc2ncc(Br)cn2)c1-c1ccc(Br)cc1 |
| Mu-type opioid receptor (Oprm1, Mus musculus, UniProt P42866) | ligand displacement | – | radioligand | – | Ki | 39500 nM | CC(C)[C@@H](CN1CCc2ccccc2C1)NC(=O)c1cccc(-c2cccnc2)c1 |
| DNA-directed RNA polymerase, mitochondrial (POLRMT, Homo sapiens, UniProt O00411) | enzyme activity | inhibitor | – | – | IC50 | 22.2 nM | Cc1ccccc1-c1cc(=O)oc2cc(OC(C)C(=O)N(C)C)ccc12 (centres unmarked) |
| Poly [ADP-ribose] polymerase 1 (PARP1, Homo sapiens, UniProt P09874) | enzyme activity | inhibitor | fluorescence | – | IC50 | > 10000 nM | CCc1ccc(Cn2nnc3c4ccc(F)cc4c(=O)[nH]c32)cc1 |
| Histone deacetylase 2 (HDAC2, Homo sapiens, UniProt Q92769) | enzyme activity | inhibitor | fluorescence | – | IC50 | 167 nM | O=C(NO)c1ccc(Cn2cnc3c(Nc4cccc([N+](=O)[O-])c4)ncnc32)cc1 |
| PPO3 | enzyme activity | inhibitor | – | – | IC50 | > 50000 nM | O=C(CSc1nc2ccccc2cc1C=Nn1c(S)nnc1-c1ccccc1)Nc1ccc(Cl)cc1Cl |
| CNR1 | calcium signal | antagonist | fluorescence | – | IC50 | 214 nM | O=c1c(NCCc2ccc(Cl)cc2)c(Nc2ccc(Cl)cc2)c1=O |
| BCL2L1 | ligand displacement | – | AlphaScreen | – | Ki | 1.71 nM | Cc1ncsc1-c1ccc([C@H](C)NC(=O)[C@@H]2C[C@@H](O)CN2C(=O)[C@@H](NC(=O)CCCCCCCS(=O)(=O)NC(=O)c2nc(N3CCc4cccc(C(=O)Nc5nc6ccccc6s5)c4C3)ccc2-c2cnn(CC34CC5CC(CC(C5)C3)C4)c2C)C(C)(C)C)cc1 |
| Serine/threonine-protein kinase Nek3 (NEK3, Homo sapiens, UniProt P51956) | enzyme activity | inhibitor | – | – | IC50 | 175 nM | CN(C)C/C=C/C(=O)Nc1cccc(C(=O)Nc2ccc(Nc3nccc(-c4cccnc4)n3)cc2)c1 |
| Adenosine receptor A2a (ADORA2A, Homo sapiens, UniProt P29274) | ligand displacement | – | radioligand | – | Ki | 500 nM | Cc1cc(C)c2c(N)c(C(=O)Nc3ccon3)sc2n1 |
| Vitamin K-dependent protein C (PROC, Homo sapiens, UniProt P04070) | binding | – | SPR | – | Kd | 94800 nM | CCCCCCCCCCCCCCCC(=O)O |
| BCL2L1 | ligand displacement | – | AlphaScreen | – | Ki | 0.0112 nM | Cc1c(-c2ccc(N3CCc4cccc(C(=O)Nc5nc6ccccc6s5)c4C3)nc2C(=O)NCCOCCOCCOCCO)cnn1CC12CC3CC(CC(C3)C1)C2 |
| BCL2L1 | ligand displacement | – | AlphaScreen | – | Ki | 0.38 nM | CCN(CCOCCOCCOCCNc1cccc2c1C(=O)N(C1CCC(=O)NC1=O)C2=O)CC[C@H](CSc1ccccc1)Nc1ccc(S(=O)(=O)NC(=O)c2ccc(N3CCN(CC4=C(c5ccc(Cl)cc5)CCC(C)(C)C4)CC3)cc2)cc1S(=O)(=O)C(F)(F)F (some centres unmarked) |
| CNR1 | cAMP | antagonist | – | – | IC50 | 1550 nM | NC(=O)c1nnn(Cc2cc(Cl)c(C(=O)c3ccc(Cl)cc3)c(Cl)c2)c1N |
